Data as given in PubChem BioAssay AID1885 (Broad Institute, 2009).
Screen size: about 300,000 compounds; about 4,400 (1.5%) were called active. The sample as a whole holds a higher share of actives than the screen did. Values without a mark were called inactive.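 The calls were made as follows: active = mean inhibition across valid replicates above about 55% (limit read from the data); inconclusive = mean below that limit but half or more replicates reach it; inactive = mean below it, under half of replicates reach it.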

Experiment: inhibitors of intracellular T. cruzi growth, primary screen, luminescence, NIH3T3 host cells (AID 1885);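 also: signal also drops with host cell toxicity which is not excluded here; 0% = plate median of DMSO wells and 100% = zero luminescence signal; higher percent means less beta-gal luminescence so fewer parasites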
Conditions: T. cruzi beta-gal in NIH3T3, luminescence, 90 h; active compounds read high; concentration not given here
Outline: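 compound dosing = single 50 nL compound addition per well in DMSO | material = NIH/3T3 host cells with β-galactosidase reporter T. cruzi | input = 5,000 host fibroblasts per well | timing = ≥90 h infection period, 3 h prior cell attachment | read-out basis = percent inhibition of parasite-derived β-gal signal | detection = GalScreen β-gal luminescence, detergent lysis, 60 min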

Structure (SMILES)	inhibition
COc1cccc(OC)c1C(=O)NC(=S)N1C[C@H]2C[C@H](C1)c1cccc(=O)n1C2	0.307%
COc1ccccc1-n1c(O)c(C=NC2CC2)c(=O)[nH]c1=O	-10.6%
CC1=C(C(=O)Nc2ccccc2)SCCO1	-24.2%
CN1CCC(OC(=O)c2cccc(F)c2)CC1	58.3% (active)
CCN1CC2C3CCC(C)(O3)C2C1 (stereo not given)	-4.25%
O=C1N=c2ccccc2=C/C1=C\c1c(O)[nH]c(=S)[nH]c1=O	-14%
COc1ccc(CNCCc2ccc3c(c2)OCO3)c(OC)c1OC	50.2%
CN1C2C=C(N(C(=O)c3ccc(Cl)cc3)c3ccccc3)CC1CC2 (stereo not given)	9.22%
O=C(NCC(c1cccnc1)N1CCN(c2ccccc2)CC1)Oc1ccccc1 (stereo not given)	64.2% (active)
CCOc1ccc(-c2cc(C)[n+](CCN(CC)CC)c(-c3ccc(OCC)cc3)c2)cc1	64.1% (active)
O=C(NC(c1ccc(Cl)cc1)P(=O)(Oc1ccccc1)Oc1ccccc1)OCc1ccccc1 (stereo not given)	12.3%
CCCCCCCCCCCCn1ccc(=N)cc1	58.9% (active)
Cc1ccc(-c2nn(CCC#N)cc2C(=O)O)cc1C	-14.3%
CCOP(=O)(OCC)C(NC(=O)NC)C(N)=O (stereo not given)	2.29%
Cc1ccc(C)c(NC2=NCCCS2)c1	8.9%
CC(C)c1ccc(-n2c(O)c(/C=N/N3CCOCC3)c(=O)[nH]c2=S)cc1	-9.55%
Cc1ccc(C2CN(C)CC2C(=O)c2ccc(F)cc2)cc1 (stereo not given)	-5.25%
C[C@@]1([C@@H](NP(=O)(c2ccccc2)c2ccccc2)c2ccccc2)C[C@H]1CCO	1%

Structure (SMILES)	inhibition
c1ccc(CCN2CCC3(CC2)OCCO3)cc1	8.57%
CC(=O)c1c(O)n(C2CCCCCC2)c(=O)[nH]c1=O	-10.9%
O=C(c1ccccc1[N+](=O)[O-])N1CCC2(CC1)OCCO2	-12.5%
CC(C)Oc1cccc(C(=O)C2CCCN(C3CCOCC3)C2)c1 (stereo not given)	-14%
CCOc1ccc(CN(CCCl)CCCl)cc1C(=O)OC	-1.04%
CCc1nc2ccccc2c(=O)n1-c1cccc(OC)c1	-3.64%
COc1ccccc1N1CCN(C(CNC(=O)Oc2ccccc2)c2cccnc2)CC1 (stereo not given)	61.2% (active)
COC(=O)C(c1ccccc1)N1CCCCCC1 (stereo not given)	-2.88%
COc1cc(C(c2c(O)c3ccccc3oc2=O)c2c(C)n(C)n(-c3ccccc3)c2=O)ccc1O (stereo not given)	-33%
COc1ccc(Br)cc1CNCCc1cccc(Cl)c1	56.8% (active)
CC1=CC(=Cc2sc3ccccc3[n+]2C)C=C(C)O1	81.1% (active)
COc1ccc(-n2c(O)c(C(C)=Nc3ccc4c(c3)CCC4)c(=O)[nH]c2=O)cc1	-27.7%
COc1ccc(CNCCc2c[nH]c3ccccc23)cc1OC	8.16%
COc1ccc(N2C(=O)/C(=C/c3ccco3)C(=O)NC2=S)cc1	-2.75%
CCC/C(=N\O)c1c[nH]c2ccccc12	-2.44%
COc1cccc(CN2CCCC(C(=O)c3ccccc3SC)C2)c1O (stereo not given)	0.0491%
C=CCN1C(=O)NC(=O)/C(=C/c2ccc(OCC(=O)Nc3ccc(C)cc3)cc2)C1=O	12.8%
